PMC5769151 (Journal of medicinal chemistry, 2015)

Tests used:
MOR = MOR (Homo sapiens, UniProt P35372); assay type: cell-based
NK1R [1] = target: T1, NK1R (Homo sapiens, UniProt P25103); assay type: cell-based
Target sequence in this assay (P25103 whole entry, species assumed): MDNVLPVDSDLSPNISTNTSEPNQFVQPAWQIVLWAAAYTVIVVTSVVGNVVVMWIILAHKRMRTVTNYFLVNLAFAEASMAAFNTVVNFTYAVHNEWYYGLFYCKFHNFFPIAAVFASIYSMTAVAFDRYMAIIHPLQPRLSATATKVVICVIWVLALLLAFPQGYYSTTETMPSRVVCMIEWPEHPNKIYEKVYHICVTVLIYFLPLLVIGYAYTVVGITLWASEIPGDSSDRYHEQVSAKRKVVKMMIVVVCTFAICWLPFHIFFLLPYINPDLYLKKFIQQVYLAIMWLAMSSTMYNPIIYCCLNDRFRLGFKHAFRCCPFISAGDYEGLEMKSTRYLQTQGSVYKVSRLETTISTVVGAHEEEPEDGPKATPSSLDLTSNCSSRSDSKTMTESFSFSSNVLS

GPI/LMMP (NK1R) = GPI/LMMP (NK1R) (Cavia porcellus, UniProt P30547); assay: GPI/LMMP functional assay at NK1R; assay type: cell-based, guinea pig; details: at the concentration printed in the cell
NK1R [2] = target: T1, NK1R; assay: hNK1/CHO cell membrane radioligand binding assay; details: binding ratio human/rat NK1
Target sequence in this assay (P25103 whole entry): as the sequence (P25103 whole entry, species assumed) above

μ opioid receptor (MOR) = assay type: binding
GPI (MOR) = assay: Guinea pig isolated ileum; assay type: cell-based; details: IC50 μ / IC50 δ
How it was run: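 Male Hartley guinea pig ileum LMMP (0.1 Hz, 0.4 ms) and male ICR mouse vasa deferentia (0.5 g tension, Mg-free Krebs, 37 °C, O2/CO2 95:5; 0.1 Hz single pulses, 2.0 ms), electrically stimulated at supramaximal voltage.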

GPI/LMMP (NK1R), sequence (P30547 whole entry): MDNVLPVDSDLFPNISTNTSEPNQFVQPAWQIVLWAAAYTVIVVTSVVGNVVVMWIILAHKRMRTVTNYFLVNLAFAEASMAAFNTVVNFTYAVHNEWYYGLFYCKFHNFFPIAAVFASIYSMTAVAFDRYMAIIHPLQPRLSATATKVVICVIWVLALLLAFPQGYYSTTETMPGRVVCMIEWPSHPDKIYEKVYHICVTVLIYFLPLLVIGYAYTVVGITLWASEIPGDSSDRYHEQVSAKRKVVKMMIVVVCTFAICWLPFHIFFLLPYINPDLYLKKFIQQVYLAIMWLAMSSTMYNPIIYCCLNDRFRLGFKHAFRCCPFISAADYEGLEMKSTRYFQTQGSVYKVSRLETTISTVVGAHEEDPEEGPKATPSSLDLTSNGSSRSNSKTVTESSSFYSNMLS
MOR, sequence (P35372 whole entry): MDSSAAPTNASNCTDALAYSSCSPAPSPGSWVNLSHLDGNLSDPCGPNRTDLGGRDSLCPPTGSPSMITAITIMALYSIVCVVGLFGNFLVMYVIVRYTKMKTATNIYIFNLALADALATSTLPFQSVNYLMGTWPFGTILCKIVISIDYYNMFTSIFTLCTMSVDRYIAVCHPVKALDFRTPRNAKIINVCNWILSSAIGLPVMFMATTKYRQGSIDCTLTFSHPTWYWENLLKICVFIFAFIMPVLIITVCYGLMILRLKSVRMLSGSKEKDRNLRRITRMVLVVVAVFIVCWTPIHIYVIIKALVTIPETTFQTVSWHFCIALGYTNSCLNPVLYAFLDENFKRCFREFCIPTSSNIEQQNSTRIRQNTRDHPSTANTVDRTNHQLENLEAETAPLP

Q: What does the source list for Cc1cc(O)cc(C)c1C[C@H](N)C(=O)N[C@H](C)C(=O)NCC(=O)N[C@@H](Cc1ccccc1)C(=O)N1CCC[C@H]1C(=O)N[C@@H](CC(C)C)C(=O)N[C@@H](Cc1c[nH]c2ccccc12)C(=O)NCc1cc(C(F)(F)F)cc(C(F)(F)F)c1 [ligand 4]?
A: MOR/DOR IC50 ratio (cAMP assay) (MOR): 6/1; Kb (NK1R [1]): 11 ± 10 nM; GPI/LMMP (NK1R) agonism (GPI/LMMP (NK1R)): none at 100 nM; Ki^hNK1/Ki^rNK1 (NK1R [2]): 1/19; Ki^μ/Ki^δ (μ opioid receptor (MOR); binding ratio MOR/DOR): 3/1; log[IC50±] (MOR) (μ opioid receptor (MOR); log IC50 from nonlinear regression, MOR binding): −8.63 ± 0.04; GPI/MVD IC50 ratio (GPI (MOR)): 26/1
